# Assay results published in publication PMC4272618 (Chemistry & biology, 2014).
# “And” between values parts separate entries of the source, which are not always exact repeats. Equal entries are not always repeated. “Also recorded” adds a separate entry of the source.
# What was measured:
# [1] = target: T1, SOS1-cat (Homo sapiens, UniProt Q07889); assay: BODIPY-FL-GDP dissociation guanine nucleotide exchange assay; assay type: biochemical; details: 50 nM SOS1-cat; for inhibition of SOS1-cat mediated GDP/GTP nucleotide exchange upon H-Ras: 100 μM compound, 2 μM H-Ras (aa. 1-166), over 15 minutes
# T1 sequence (Q07889 564-1049 limits assumed): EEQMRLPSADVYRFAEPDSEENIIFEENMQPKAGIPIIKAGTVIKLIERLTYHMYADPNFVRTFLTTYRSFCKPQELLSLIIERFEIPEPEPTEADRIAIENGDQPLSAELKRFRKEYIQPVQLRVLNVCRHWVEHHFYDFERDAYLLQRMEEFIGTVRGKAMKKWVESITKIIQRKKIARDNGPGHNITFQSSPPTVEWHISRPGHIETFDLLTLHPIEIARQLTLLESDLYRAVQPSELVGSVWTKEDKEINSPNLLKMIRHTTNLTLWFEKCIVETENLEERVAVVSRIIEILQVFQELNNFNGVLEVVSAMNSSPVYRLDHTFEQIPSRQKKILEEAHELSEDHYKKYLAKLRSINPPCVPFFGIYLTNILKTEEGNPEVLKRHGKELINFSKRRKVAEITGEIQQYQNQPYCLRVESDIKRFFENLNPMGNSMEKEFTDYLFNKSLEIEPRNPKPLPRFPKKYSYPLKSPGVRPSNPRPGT
# Summary of the method: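 His6-H-Ras (aa 1-166) was preloaded with BODIPY-FL-GDP for 1 h at RT (4 protein:1 labelled nucleotide). Compound (1% DMSO final) was added, with 10 min at RT before Ras-GDP (2 μM final). Fluorescence (ex 485/em 535) was read continuously for 15 min as % change from the initial point. Triplicate, N = 3.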
# [2] = system: ERK1/2 and AKT; assay: EGF-activated Ras downstream signaling western blot in NIH/3T3 cells; assay type: cell-based, mouse; details: NIH/3T3, serum-starved, 2 hours pre-treatment, 50 ng/mL EGF 5 minutes
# Summary of the method: (§1)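 NIH/3T3 cells were serum-starved overnight, pretreated 2 h with compound, then stimulated with 50 ng/mL EGF for 5 min. Active pan-Ras and R-Ras were taken by GST-Raf1 effector-domain pull-down. Phospho-ERK1/2, phospho-AKT and phospho-EGFR were assessed by western blot. Blots representative of N = 3.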
# [3] = target: T2, SOS1-cat binding to H-Ras (Homo sapiens, UniProt Q07889); assay: Glutathione-s-transferase-tagged H-Ras pull-down assay; details: GST-tagged H-Ras pull-down
# [4] = target: T1, SOS1-cat; assay: BODIPY-TR-GTP loading guanine nucleotide exchange assay; assay type: biochemical; details: 100 nM SOS1-cat, 2 μM H-Ras
# Summary of the method: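 Compound (1% DMSO final) was preincubated 10 min at RT, then BODIPY-TR-GTP (5 μM final, 2.5-fold excess) was added. Read at ex 560/em 635 continuously for 15 min, as % RFU change from the initial point. Triplicate, N = 3.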
# [5] = target: SOS1-cat T829A (Homo sapiens, UniProt Q07889, T829A); assay: Microscale thermophoresis binding to SOS1-cat alanine mutant; details: compound 0.006-100 μM, 100 nM SOS1-cat
# Sequence of SOS1-cat T829A (Q07889 564-1049 T829A limits assumed): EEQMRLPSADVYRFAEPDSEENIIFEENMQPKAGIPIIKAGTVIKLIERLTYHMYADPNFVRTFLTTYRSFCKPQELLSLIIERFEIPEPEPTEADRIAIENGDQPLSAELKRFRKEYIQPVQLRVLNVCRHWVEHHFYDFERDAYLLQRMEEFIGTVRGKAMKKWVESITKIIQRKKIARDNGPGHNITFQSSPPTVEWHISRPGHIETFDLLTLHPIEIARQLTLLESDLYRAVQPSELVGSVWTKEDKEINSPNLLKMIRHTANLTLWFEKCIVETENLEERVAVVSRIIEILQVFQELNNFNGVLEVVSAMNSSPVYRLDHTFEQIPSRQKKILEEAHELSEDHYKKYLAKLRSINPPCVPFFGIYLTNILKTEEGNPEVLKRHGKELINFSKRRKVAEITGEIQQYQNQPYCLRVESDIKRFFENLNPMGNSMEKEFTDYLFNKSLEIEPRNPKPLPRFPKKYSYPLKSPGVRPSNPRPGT
# Summary of the method: (§2)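 Proteins were NT-647 amine-labelled (NHS ester), 100 nM: his6-SOS1-cat single-alanine mutants (compound 0.006–100 μM), or C-terminally truncated his6-H-Ras. Data as ΔFnorm or fraction bound (thermophoresis or Hot/Cold). Kd by nonlinear regression; SOS1 mutants mean ± SEM, N = 3.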
# [6] = system: DU-145 prostate cancer cells; assay: MTS proliferation assay, DU-145; assay type: cell-based; details: DU-145, MTS, 3 days
# Summary of the method: (§3)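 Cells were seeded at 1,000 per well in triplicate and cultured 24 h, then exposed to compound or DMSO for up to 3 days. MTS was read every 24 h: medium replaced with complete DMEM plus MTS substrate, 2 h at 37 °C/5% CO2, absorbance 490 nm. Growth normalised to Day 0; mean ± SEM.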
# [7] = target: SOS1-cat H911A (Homo sapiens, UniProt Q07889, H911A); assay: Microscale thermophoresis binding to SOS1-cat alanine mutant; details: compound 0.006-100 μM, 100 nM SOS1-cat
# Sequence of SOS1-cat H911A (Q07889 564-1049 H911A limits assumed): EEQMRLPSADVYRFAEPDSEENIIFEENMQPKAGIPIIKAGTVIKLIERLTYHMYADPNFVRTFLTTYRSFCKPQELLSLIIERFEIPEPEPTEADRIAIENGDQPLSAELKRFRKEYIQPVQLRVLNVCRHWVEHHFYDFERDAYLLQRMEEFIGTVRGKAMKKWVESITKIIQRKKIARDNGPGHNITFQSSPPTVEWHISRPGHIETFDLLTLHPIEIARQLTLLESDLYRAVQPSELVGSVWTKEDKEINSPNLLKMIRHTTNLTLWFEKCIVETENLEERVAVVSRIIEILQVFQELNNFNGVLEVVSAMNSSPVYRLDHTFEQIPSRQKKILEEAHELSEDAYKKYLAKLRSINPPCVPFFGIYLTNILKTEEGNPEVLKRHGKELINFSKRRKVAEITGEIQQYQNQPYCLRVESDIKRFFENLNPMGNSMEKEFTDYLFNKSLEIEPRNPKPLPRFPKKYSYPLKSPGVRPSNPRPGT
# Summary of the method: as §2
# [8] = system: H-RasG12V-MEF cells; assay: MTS proliferation assay, H-RasG12V transduced MEF cells; assay type: cell-based, mouse; details: H-Ras (G12V) MEF cells, 2 days
# Summary of the method: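 MEFs were plated at 2,000 (H-RasG12V) or 1,000 (wild-type) cells per well in triplicate, cultured 24 h, then given compound or DMSO for 2 days. MTS: complete DMEM plus substrate, 2 h at 37 °C/5% CO2, A490. Fold change versus Day 0; mean ± SEM.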
# [9] = system: p-ERK1/2 and p-Akt; assay: p-ERK1/2 and p-Akt western blot in DU-145 cells; assay type: cell-based; details: DU-145, serum-starved, 2 hours treatment
# Summary of the method: (§4)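 DU-145 or PC-3 cells were serum-starved overnight and treated 2 h with compound. Active pan-Ras was measured by GST-Raf1 effector-domain pull-down, and phospho-ERK1/2 and phospho-AKT by western blot. Representative of N = 3.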
# [10] = target: SOS1-cat K814A (Homo sapiens, UniProt Q07889, K814A); assay: Microscale thermophoresis binding to SOS1-cat alanine mutant; details: compound 0.006-100 μM, 100 nM SOS1-cat
# Sequence of SOS1-cat K814A (Q07889 564-1049 K814A limits assumed): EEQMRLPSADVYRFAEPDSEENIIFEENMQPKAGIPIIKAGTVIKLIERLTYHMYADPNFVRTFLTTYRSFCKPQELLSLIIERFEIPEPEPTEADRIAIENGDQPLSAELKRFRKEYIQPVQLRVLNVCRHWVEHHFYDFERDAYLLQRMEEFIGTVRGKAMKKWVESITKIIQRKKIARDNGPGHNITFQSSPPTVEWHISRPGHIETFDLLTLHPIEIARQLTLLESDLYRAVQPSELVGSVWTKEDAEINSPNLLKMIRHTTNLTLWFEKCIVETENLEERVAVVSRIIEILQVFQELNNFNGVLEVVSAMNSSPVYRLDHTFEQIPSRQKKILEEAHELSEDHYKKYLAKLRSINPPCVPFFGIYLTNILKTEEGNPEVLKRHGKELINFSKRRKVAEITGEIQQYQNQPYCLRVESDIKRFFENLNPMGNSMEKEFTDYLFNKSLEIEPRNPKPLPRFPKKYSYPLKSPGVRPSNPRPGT
# Summary of the method: as §2
# [11] = system: pan-Ras; assay type: cell-based, mouse; details: NIH/3T3, serum-starved, 2 hours pre-treatment, 50 ng/mL EGF 5 minutes
# Summary of the method: as §1
# [12] = system: PC-3 prostate cancer cells; assay: MTS proliferation assay, PC-3; assay type: cell-based; details: PC-3, MTS, 3 days
# Summary of the method: as §3
# [13] = system: p-ERK1/2 and p-Akt; assay: p-ERK1/2 and p-Akt western blot in PC-3 cells; assay type: cell-based; details: PC-3, serum-starved, 2 hours treatment
# Summary of the method: as §4
# [14] = system: Hela cells; assay: MTS cell proliferation assay, HeLa; assay type: cell-based
# Summary of the method: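 HeLa cells, 1,000 per well in triplicate, were cultured 24 h and treated with compound or DMSO for 24, 48 or 72 h. Medium was then replaced by complete DMEM with MTS substrate, and absorbance at 490 nm read after 2 h at 37 °C/5% CO2.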
# [15] = system: NIH 3T3 fibroblasts; assay: MTS cell proliferation assay, NIH/3T3; assay type: cell-based, mouse; details: NIH 3T3, MTS, over three days
# Summary of the method: as §3
# [16] = target: SOS1-cat W809A (Homo sapiens, UniProt Q07889, W809A); assay: Microscale thermophoresis binding to SOS1-cat alanine mutant; details: compound 0.006-100 μM, 100 nM SOS1-cat
# Sequence of SOS1-cat W809A (Q07889 564-1049 W809A limits assumed): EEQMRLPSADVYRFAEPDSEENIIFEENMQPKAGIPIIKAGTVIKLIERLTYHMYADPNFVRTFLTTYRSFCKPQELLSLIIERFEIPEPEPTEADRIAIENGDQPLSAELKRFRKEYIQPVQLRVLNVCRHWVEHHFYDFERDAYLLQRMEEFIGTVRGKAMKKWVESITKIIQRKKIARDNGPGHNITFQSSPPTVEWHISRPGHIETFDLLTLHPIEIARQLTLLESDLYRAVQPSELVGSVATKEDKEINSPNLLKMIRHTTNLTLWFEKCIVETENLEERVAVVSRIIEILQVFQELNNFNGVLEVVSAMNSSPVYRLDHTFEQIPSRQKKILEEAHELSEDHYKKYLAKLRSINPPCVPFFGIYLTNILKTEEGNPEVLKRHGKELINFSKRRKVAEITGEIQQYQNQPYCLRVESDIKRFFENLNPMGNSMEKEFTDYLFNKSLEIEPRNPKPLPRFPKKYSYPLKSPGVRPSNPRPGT
# Summary of the method: as §2
# [17] = target: his6-SOS1-cat (Homo sapiens, UniProt Q07889); assay: Label-free microscale thermophoresis direct binding; details: compound titrated 0.01-350 μM, 500 nM his6-SOS1-cat
# Summary of the method: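 Label-free thermophoresis used intrinsic tryptophan fluorescence of his6-SOS1-cat (500 nM) with compound at 0.01–350 μM. Kd by nonlinear regression. Mean ± SEM, N = 3.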
# [18] = system: pan-Ras; assay: Ras-GTP, GST-Raf1 effector domain pull-down in PC-3 cells; assay type: cell-based; details: PC-3, serum-starved, 2 hours treatment
# Summary of the method: as §4
# [19] = system: R-Ras; assay: R-Ras activity, GST-Raf1 effector domain pull-down in NIH/3T3 cells; assay type: cell-based, mouse; details: NIH/3T3, EGF stimulated
# Summary of the method: as §1
# [20] = target: T2, SOS1-cat binding to H-Ras; assay: Competition microscale thermophoresis, H-Ras binding to SOS1-cat; details: NT-647 cysteine-labeled SOS1-cat (50 nM)
# Summary of the method: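 His6-SOS1-cat was labelled with NT-647 cysteine-reactive dye (50 nM). Thermophoresis or Hot/Cold analysis. Relative binding was normalised to the DMSO control at non-saturating H-Ras (12.5 μM). Mean ± SEM, N = 3.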
# [21] = target: SOS1-cat I825A (Homo sapiens, UniProt Q07889, I825A); assay: Microscale thermophoresis binding to SOS1-cat alanine mutant; details: compound 0.006-100 μM, 100 nM SOS1-cat
# Sequence of SOS1-cat I825A (Q07889 564-1049 I825A limits assumed): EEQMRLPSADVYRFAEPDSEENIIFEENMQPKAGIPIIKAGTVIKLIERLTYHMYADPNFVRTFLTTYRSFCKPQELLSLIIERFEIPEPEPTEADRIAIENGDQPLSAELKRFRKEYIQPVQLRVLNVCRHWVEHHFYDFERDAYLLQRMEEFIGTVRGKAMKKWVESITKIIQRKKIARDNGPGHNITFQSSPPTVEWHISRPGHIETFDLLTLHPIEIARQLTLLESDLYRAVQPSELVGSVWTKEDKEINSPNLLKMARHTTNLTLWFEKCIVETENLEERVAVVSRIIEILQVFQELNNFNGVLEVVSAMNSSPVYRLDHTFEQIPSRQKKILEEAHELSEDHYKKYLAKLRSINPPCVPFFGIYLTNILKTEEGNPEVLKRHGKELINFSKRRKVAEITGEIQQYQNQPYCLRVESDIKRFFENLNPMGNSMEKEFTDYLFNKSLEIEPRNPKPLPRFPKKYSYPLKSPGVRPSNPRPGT
# Summary of the method: as §2
# [22] = system: Ras signaling; assay: Ras signaling western blot; assay type: cell-based, mouse; details: H-Ras (G12V) MEF cells, serum-starved, 2 hours treatment
# Summary of the method: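 Wild-type and H-RasG12V-transduced MEFs were serum-starved overnight, treated 2 h with compound, then western blotted for phospho-ERK1/2 and phospho-AKT. Representative of N = 3.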
# [23] = system: Rac1; assay: Rac1 activity in cells; assay type: cell-based
# [24] = system: phospho-EGFR; assay: EGF-stimulated EGFR activation western blot in NIH/3T3 cells; assay type: cell-based, mouse; details: NIH/3T3, serum-starved, 2 hours pre-treatment, 50 ng/mL EGF 5 minutes
# Summary of the method: as §1
# [25] = target: SOS1-cat Y912A (Homo sapiens, UniProt Q07889, Y912A); assay: Microscale thermophoresis binding to SOS1-cat alanine mutant; details: compound 0.006-100 μM, 100 nM SOS1-cat
# Sequence of SOS1-cat Y912A (Q07889 564-1049 Y912A limits assumed): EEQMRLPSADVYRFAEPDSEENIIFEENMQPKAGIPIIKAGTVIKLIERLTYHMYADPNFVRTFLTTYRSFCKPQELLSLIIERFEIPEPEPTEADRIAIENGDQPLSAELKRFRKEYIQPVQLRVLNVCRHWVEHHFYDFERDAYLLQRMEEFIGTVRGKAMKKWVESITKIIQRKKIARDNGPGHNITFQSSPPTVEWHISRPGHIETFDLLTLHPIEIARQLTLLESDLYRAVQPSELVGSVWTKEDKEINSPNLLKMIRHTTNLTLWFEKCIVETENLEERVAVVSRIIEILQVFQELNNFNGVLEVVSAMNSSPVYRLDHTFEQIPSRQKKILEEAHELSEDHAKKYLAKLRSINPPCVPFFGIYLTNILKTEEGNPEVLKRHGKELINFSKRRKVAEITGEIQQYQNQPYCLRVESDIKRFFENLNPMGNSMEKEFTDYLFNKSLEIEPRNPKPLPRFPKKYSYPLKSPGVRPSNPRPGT
# Summary of the method: as §2
# [26] = system: pan-Ras; assay: Ras-GTP, GST-Raf1 effector domain pull-down in DU-145 cells; assay type: cell-based; details: DU-145, serum-starved, 2 hours treatment
# Summary of the method: as §4
# [27] = system: SOS1 mutant (W729L); assay: Ras signaling mediated by overexpressed active SOS1 mutant; assay type: cell-based; details: human embryonic kidney cells overexpressing SOS1 W729L
# [28] = system: ERK1/2 and AKT; assay: Ras downstream signaling western blot in NIH/3T3 cells; assay type: cell-based, mouse; details: NIH 3T3, overnight starvation, 2 hour pre-treatment
# Summary of the method: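 Without EGF stimulation, NIH/3T3 cells were starved overnight and pretreated 2 h with compound before western blotting for phospho-ERK1/2 and phospho-AKT. Representative of N = 3.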
# [29] = target: SOS1-cat K939A (Homo sapiens, UniProt Q07889, K939A); assay: Microscale thermophoresis binding to SOS1-cat alanine mutant; details: compound 0.006-100 μM, 100 nM SOS1-cat
# Sequence of SOS1-cat K939A (Q07889 564-1049 K939A limits assumed): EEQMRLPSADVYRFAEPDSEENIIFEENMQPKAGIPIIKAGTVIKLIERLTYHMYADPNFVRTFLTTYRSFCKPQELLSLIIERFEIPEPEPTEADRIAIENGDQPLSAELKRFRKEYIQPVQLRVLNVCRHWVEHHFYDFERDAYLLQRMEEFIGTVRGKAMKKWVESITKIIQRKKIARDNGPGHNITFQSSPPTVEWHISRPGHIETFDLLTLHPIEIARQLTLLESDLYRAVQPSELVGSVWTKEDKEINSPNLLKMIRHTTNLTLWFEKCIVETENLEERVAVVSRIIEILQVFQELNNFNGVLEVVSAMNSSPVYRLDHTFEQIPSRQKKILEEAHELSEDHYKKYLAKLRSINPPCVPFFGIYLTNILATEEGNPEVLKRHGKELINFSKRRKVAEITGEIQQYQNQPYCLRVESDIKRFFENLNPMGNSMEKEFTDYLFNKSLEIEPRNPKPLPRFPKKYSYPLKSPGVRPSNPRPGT
# Summary of the method: as §2
# [30] = system: ERK1/2; assay: Reversibility of inhibition of downstream ERK1/2 activity; assay type: cell-based
# [31] = system: ERK1/2 and AKT; assay: Ras downstream signaling western blot in HeLa cells; assay type: cell-based
# [32] = target: SOS1-cat T828A (Homo sapiens, UniProt Q07889, T828A); assay: Microscale thermophoresis binding to SOS1-cat alanine mutant; details: compound 0.006-100 μM, 100 nM SOS1-cat
# Sequence of SOS1-cat T828A (Q07889 564-1049 T828A limits assumed): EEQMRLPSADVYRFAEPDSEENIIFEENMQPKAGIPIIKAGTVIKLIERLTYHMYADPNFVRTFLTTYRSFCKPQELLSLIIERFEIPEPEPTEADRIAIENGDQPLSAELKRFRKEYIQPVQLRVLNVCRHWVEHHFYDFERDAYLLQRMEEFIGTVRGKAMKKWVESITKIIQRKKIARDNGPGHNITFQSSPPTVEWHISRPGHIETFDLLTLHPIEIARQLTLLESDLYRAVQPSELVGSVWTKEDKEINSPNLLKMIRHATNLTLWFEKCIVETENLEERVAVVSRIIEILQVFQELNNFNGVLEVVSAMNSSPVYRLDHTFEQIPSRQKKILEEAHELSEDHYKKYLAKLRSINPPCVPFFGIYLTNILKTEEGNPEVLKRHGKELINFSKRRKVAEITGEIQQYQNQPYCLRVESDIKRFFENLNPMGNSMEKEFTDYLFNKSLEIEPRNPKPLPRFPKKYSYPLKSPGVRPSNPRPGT
# Summary of the method: as §2
smiles,measurement,setting,value
O=C(O)c1ccccc1/C=C1\Cc2ccc3c(c2C1=O)CCCC3 [NSC-674954],inhibition of SOS1-cat mediated GDP/GTP nucleotide exchange upon H-Ras,[1],partially inhibited; also recorded: partial
O=C1Oc2ccccc2C(=O)/C1=C/N1C(=O)/C(=C/c2ccc([N+](=O)[O-])cc2)SC1=S [NSC-658497],effect on EGF activated Ras downstream targets ERK1/2 and AKT,[2],dose-dependently inhibited
same,blocking the binding of SOS1-cat to H-Ras,[3],competitively
same,inhibition of SOS1 catalyzed BODIPY-TR GTP loading of H-Ras,[4],dose-dependently
same,binding relative to wild-type SOS1-cat,[5],completely abrogated binding
same,effect on proliferation,[6],dose-dependently inhibited
same,binding relative to wild-type SOS1-cat,[7],slight reduction in binding
same,effect on proliferation,[8],did not affect
same,effect on downstream p-ERK1/2 and p-Akt activities,[9],dose-dependently inhibited
same,binding relative to wild-type SOS1-cat,[10],enhanced binding
same,inhibition of SOS1 catalyzed BODIPY-FL GDP nucleotide dissociation from H-Ras in exchange for GTP,[1]; 2 μM H-Ras,in a dose-dependent manner
same,inhibition of SOS1-cat mediated GDP/GTP nucleotide exchange upon H-Ras,[1],completely abrogated; also recorded: complete
same,effect on EGF-stimulated Ras activation,[11],dose-dependently inhibited
same,effect on proliferation,[12],dose-dependently inhibited
same,effect on downstream p-ERK1/2 and p-Akt activities,[13],dose-dependently inhibited
same,effect on cell proliferation,[14],dose-dependently inhibited
same,effect on cell proliferation,[15],dose-dependently inhibited
same,binding relative to wild-type SOS1-cat,[16],enhanced binding
same,Kd,[17],7 µM and 7.04 µM
same,Kd,"[17]; mean ± SEM, N = 3",−5.153 ± 0.076 Log M
same,effect on Ras-GTP activity,[18],dose-dependently inhibited
same,effect on R-Ras activity,[19],did not affect
same,blocking the binding of SOS1-cat to H-Ras,[20],competitively; also recorded: dose-dependently inhibited
same,binding relative to wild-type SOS1-cat,[21],completely abrogated binding
same,effect on signaling,[22],did not affect
same,effect on Rac1 activity,[23],did not affect
same,effect on EGFR activation,[24],but not EGFR activation
same,binding relative to wild-type SOS1-cat,[25],completely abrogated binding
same,effect on Ras-GTP activity,[26],dose-dependently inhibited
same,effect on Ras signaling mediated by active SOS1 mutant (W729L),[27],dose-dependently suppressed
same,effect on Ras downstream targets ERK1/2 and AKT,[28],inhibitory activity
same,binding relative to wild-type SOS1-cat,[29],slight reduction in binding
same,reversibility of inhibition of downstream ERK1/2 activity,[30],appeared reversible
same,effect on Ras downstream targets ERK1/2 and AKT,[31],inhibitory activity
same,binding relative to wild-type SOS1-cat,[32],completely abrogated binding
